The source of these data is PMC4168015 (Journal of biomolecular screening, 2013).

“Also recorded” adds a separate entry of the source. Where two headings read alike, the source gives them in different places.

By IC50 is commonly meant the midpoint of a concentration-inhibition curve. The term GI50 denotes the concentration that inhibits growth by half. One may read the Kd as the free concentration of one partner at which half of the binding sites on the other are occupied at equilibrium, for simple one-to-one binding.

The target in experiment [1] is Skp2-Cks1 interaction (Homo sapiens, UniProt P61024+Q13309). As to the kind of experiment: AlphaScreen assay for Skp2-Cks1 interaction. Format: binding. For orientation: In Alpha technology, singlet oxygen from a donor bead excites a nearby acceptor bead.
The target of experiment [2] is SCF^Skp2 (E3) ubiquitination of p27 (Homo sapiens, UniProt Q13309). The experiment is described as follows: In vitro p27 ubiquitination assay. Format: biochemical. The method, boiled down: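 Mouse p27 translated in rabbit reticulocyte lysate with [35S]-methionine and phosphorylated by recombinant CDK2–cyclin E. It was then mixed with 100 nM E1, 200 nM His-Cdc34, 100 nM SCFSkp2, 50 nM Cks1, 10 μM ubiquitin, 10 μM methylated ubiquitin, ATP regeneration system, 1 μM ubiquitin aldehyde and 1 μM MG132. Run 30 min, 30 °C; products read by SDS-PAGE/phosphorimager. Test compound 40 μM.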

For experiment [3], the system named is mink lung epithelial cell line stably expressing GFP-p27. The experiment is described as follows: GFP-p27 stabilization in mink lung epithelial cell line. Format: cell-based. The following applies: for endogenous p27 level: mink lung epithelial cell line; for stabilization of GFP-p27: mink lung epithelial cell line stably expressing GFP-p27.
Experiment [4] relates to p210^bcr-abl. The following applies: read-out: IC50 against p210^bcr-abl in vitro; cited from earlier work.
Experiment [5] concerns K562 leukemia cell lines. The following applies: read-out: GI50 against K562 leukemia cell lines; cited from earlier work.
Experiment [6] deals with Cks1 (Homo sapiens) (UniProt P61024). The following applies: cited from earlier work.
The target is the same in experiment [7]. As to the kind of experiment: ITC. The following applies: cited from earlier work.
Where [8] appears, read: read-out: Inhibition of Skp2-Cks1 IC50, AlphaScreen, GST-Skp2/Skp1 20 nM, Cks1 200 nM.
Setting [9] is: read-out: p27 Ub IC50, in vitro p27 ubiquitination.

Sequence of Skp2 (Q13309 whole entry): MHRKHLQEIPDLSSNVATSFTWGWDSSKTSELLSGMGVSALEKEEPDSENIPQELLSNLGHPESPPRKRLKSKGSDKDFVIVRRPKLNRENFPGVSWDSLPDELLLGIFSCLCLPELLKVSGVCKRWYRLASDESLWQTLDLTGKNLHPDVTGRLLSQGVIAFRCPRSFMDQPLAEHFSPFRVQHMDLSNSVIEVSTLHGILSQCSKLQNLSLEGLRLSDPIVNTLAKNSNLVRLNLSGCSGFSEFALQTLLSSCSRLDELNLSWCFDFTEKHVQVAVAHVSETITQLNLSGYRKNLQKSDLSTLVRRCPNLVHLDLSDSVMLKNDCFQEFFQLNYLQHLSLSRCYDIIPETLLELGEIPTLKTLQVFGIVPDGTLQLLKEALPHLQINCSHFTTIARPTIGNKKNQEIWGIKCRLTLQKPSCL
Sequence of Cks1 (Homo sapiens) (P61024 2-79): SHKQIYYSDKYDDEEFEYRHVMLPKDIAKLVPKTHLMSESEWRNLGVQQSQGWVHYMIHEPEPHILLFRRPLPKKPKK

Consider `O=C1C=CC(=O)C=C1` [BQ, 1,4-benzoquinone, reference compound], for which the IC50 in experiment [1] came out at 626 ± 65.7 µM. In experiment [1] (AlphaScreen), the “effect on Skp2-Cks1 interaction (in words)” value is given as “no effect”. In experiment [2], the IC50 was over 300 µM and the “effect on p27 ubiquitination in vitro (in words)” value (“effect on p27 ubiquitination” for short) is reported as “no effect”.
Take `O=C(OCC12CC3CC(CC(C3)C1)C2)c1ccc(NCc2cc(O)ccc2O)cc1` [Compound 857]: the “effect on Skp2-Cks1 interaction (in words)” value in experiment [1] (AlphaScreen) is listed as “blocked the Skp2-Cks1 interaction at low μM concentrations”. For the same molecule, the values for the IC50 in experiment [1] (setting [8]), in experiment [2] (setting [9]) and in experiment [4] were 36 ± 6.2 µM, about 30 µM and 12.6 µM, respectively. In addition, the “effect on p27 ubiquitination” value in experiment [2] (listed as NSC689857) was “impeded p27 polyubiquitination in a dose-dependent manner; also recorded: inhibited p27 ubiquitination in vitro”. Further, in experiment [3], the “endogenous p27 level” value is reported as “increases only marginally”. For the same molecule, the “stabilization of GFP-p27” value in experiment [3] was “dose-dependent stabilization”. In addition, in experiment [5], the GI50 was 12.8 µM.
In the case of `CCCCC(=O)c1ccc(OC)c(C)c1` [Compound A857], the IC50 was 1090 ± 189 µM in experiment [1] (setting [8]) and over 300 µM in experiment [2] (setting [9]).
The corresponding values for `CCCCC(=O)c1ccc(OC)c(C)c1` [Compound E857] are 8310 ± 1460 µM and over 300 µM.
For `CCCCC(=O)c1ccc(OC)c(C)c1` [Compound Q857], the “effect on Skp2-Cks1 interaction (in words)” value in experiment [1] (AlphaScreen) was “blocked the Skp2-Cks1 interaction at low μM concentrations”. The IC50 was 71 ± 4.4 µM in experiment [1] (setting [8]) and about 15 µM in experiment [2] (setting [9]). For the same molecule, the “effect on p27 ubiquitination” value in experiment [2] is “inhibited p27 ubiquitination in vitro”.
Turning to `Cc1cc(O)ccc1O` [MHQ, methylhydroquinone, reference compound], the IC50 in experiment [1] came to 434 ± 39.5 µM. Besides, in experiment [1] (AlphaScreen), the “effect on Skp2-Cks1 interaction (in words)” value is recorded as “no effect”. Besides, in experiment [2], the IC50 is over 300 µM and the “effect on p27 ubiquitination” value is “no effect”.
`COC(=O)c1ccc(CCc2cc(O)ccc2O)cc1` [NSC681152]: the “effect on Skp2-Cks1 interaction (in words)” value in experiment [1] (AlphaScreen) is listed as “blocked the Skp2-Cks1 interaction at low μM concentrations”. Further, the IC50 in experiment [1] (setting [8]) was 75.6 ± 6.8 µM; in experiment [2] (setting [9]), about 80 µM; in experiment [4], 2.64 µM. For the same molecule, the “effect on p27 ubiquitination” value in experiment [2] was “impeded p27 polyubiquitination in a dose-dependent manner; also recorded: inhibited p27 ubiquitination in vitro”. In experiment [3], the “endogenous p27 level” value is “increases only marginally”. Also, the “stabilization of GFP-p27” value in experiment [3] is given as “dose-dependent stabilization”. The GI50 in experiment [5] was 18.5 µM.
As to Skp2 (from UniProt Q13309), the results for the Kd in experiment [6] and in experiment [7] were 0.14 µM and 0.014 µM, respectively.
